Screening data: PubChem, several laboratories
G6PDH CS: counter-screen for G6PDH assay hits: L. mesenteroides G6PDH inhibition; 200,000 tested, 0.12% active; Purified L. mesenteroides G6PDH, diaphorase/resazurin coupled fluorescence, 45 min; inhibition, % at 5 µM; AID 1020; in the data active = inhibition above about 50%
PMI act satM6P: PMI (human) activation, high substrate; coupled PMI enzyme assay, resazurin fluorescence, 20 min; stronger effect = higher value; 1 = untreated enzyme, 0 = substrate-free blank; activation factor at 20 µM; 190,000 tested, 0.34% active; AID 1216;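 active = activation factor of 2 or more at 20 µM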
Target sequence (P34949 whole entry, looked up): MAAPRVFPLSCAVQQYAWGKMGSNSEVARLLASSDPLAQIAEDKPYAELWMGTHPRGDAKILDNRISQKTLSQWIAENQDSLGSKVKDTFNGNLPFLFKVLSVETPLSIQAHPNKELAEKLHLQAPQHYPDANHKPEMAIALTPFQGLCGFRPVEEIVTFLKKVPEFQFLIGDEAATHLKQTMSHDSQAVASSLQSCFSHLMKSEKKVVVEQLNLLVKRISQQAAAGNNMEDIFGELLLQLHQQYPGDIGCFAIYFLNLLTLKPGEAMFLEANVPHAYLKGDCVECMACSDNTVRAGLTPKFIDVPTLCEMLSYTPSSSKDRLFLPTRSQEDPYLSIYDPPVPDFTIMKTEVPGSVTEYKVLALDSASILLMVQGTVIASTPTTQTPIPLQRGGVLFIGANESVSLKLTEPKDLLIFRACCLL
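test system = human PMI in coupled enzyme assay | medium = HEPES-buffered pH 7.4 with magnesium and detergent | also added = 1.0 mM mannose-6-phosphate substrate with 0.22 mM NADP+ | compound = 20 µM single dose | times = 20 min incubation at room temperature | measured by = resorufin fluorescence (Ex 544/Em 590 nm) from resazurin via diaphorase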
PMI act: phosphomannose isomerase (human) activation | P34949 | purified human PMI, coupled resazurin fluorescence, 20 min; stronger effect = higher value; 1 = vehicle control, 0 substrate-free wells | activation factor at 20 µM | 190,000 tested, 0.005% active;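 active = activation factor of 2 or more at 20 µM, relative to plate controls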
ROMK primary: modulates human ROMK potassium channel activity. P48048. Tet-inducible ROMK, thallium flux fluorescence; actives lie on both sides. B-score at 10 µM. 130,000 tested, 2% active;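 active = signal ratio slope over the read window, or its plate-corrected B-score, at least 3 SD from the plate mean, either direction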;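 also: B-score of the F/F0 ratio slope over 7 to 12 s after thallium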
Diaphorase inh: diaphorase inhibition or chemical oxidation counter-screen | AID 1217 | 190,000 tested, 0.69% active | inhibition, % at 20 µM | diaphorase resazurin-to-resorufin fluorescence, NADH, 16 min; bacterial (C. kluyveri) enzyme, not human;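 active = primary screen inhibition at 20 µM above a set limit, cut at about 50% in these data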;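 also: plate controls were DMSO with full reaction for no effect and wells lacking NADH for full effect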
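System: Diaphorase enzyme from Clostridium kluyveri | Amount: Enzyme working solution with 0.14 U/mL diaphorase | Benchmarks: No-NADH positive control and DMSO neutral control | Signal: Fluorescence of resorufin formed from resazurin, Ex 544/Em 590 nm | Schedule: 16-min room-temperature incubation before reading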
Diaphorase act: diaphorase activation or chemical reduction counter-screen. Diaphorase/resazurin coupled assay, resorufin fluorescence, 16 min; stronger effect = higher value; 1 = vehicle wells, 0 = NADH-free wells. activation factor at 20 µM. 190,000 tested, 0.005% active;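 active = diaphorase activity raised at least twofold by the compound at 20 µM; inactive = activation factor below 2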
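Material: Purified diaphorase enzyme from Clostridium kluyveri | Buffer or medium: 50 mM HEPES pH 7.4 with 4.542 mM MgCl2, 0.005% Tween 20 | Times: 16 min enzyme reaction, ambient temperature | Signal: Red resorufin fluorescence at 544/590 nm excitation/emission | Measure: Increased resorufin signal from activators or reducing compounds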
ROMK hit retest: retested hit modulating human ROMK potassium channel | shares compounds with ROMK primary | ROMK thallium flux, fluorescence ratio; stronger effect = lower value | normalized thallium flux (F/F0 slope) at 10 µM | 3,000 tested, 54% active;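 active = Flux at 10 µM at least 3 SD below or above vehicle control mean in one or both replicates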
* = called active by the depositor; ? = inconclusive; . = no result shown. Hits are enriched below; roughly 2.2% of the tested compounds scored in any of these assays.

SMILES	G6PDH CS	PMI act satM6P	PMI act	ROMK primary	Diaphorase inh	Diaphorase act	ROMK hit retest
CCC1=NN2C(=N)/C(=C\c3cccn3-c3ccc(C)c(C)c3)C(=O)N=C2S1	-1.7	1.1	1	2.28	27.0	0.7	.
COc1ccc2c(c1)c(C(O)CN1CCC(Cc3ccccc3)CC1)c(C)n2C (centres undefined)	0.8	1	1	.	10.8	0.9	0.0576*
CCOc1ccc(/C=C/C(=O)NCc2ccccc2)cc1	2.7	1	1	-0.463	15.2	0.8	.
COc1ccc(OC)c(CN2CCN(Cc3cccc4ccccc34)CC2)c1	-1.9	0.9	0.9	-3.89*	34.7	0.7	0.0499*
O=C1c2ccccc2C(=O)N1CC(O)CNc1ccc(Br)cc1 (centres undefined)	-1.8	1	1	.	11.5	0.9	.
COc1ccc(C(=O)Nc2ccnc(-c3cccnc3)n2)cc1	-0.2	0.8	0.9	4.37*	3.0	1	0.104*
COc1ccc(S(=O)(=O)N2CCN(C(=S)NC3CCCCC3)CC2)cc1	2.5	1.1	1	-0.627	-1.2	1	.
O=C(c1ccc(Cl)nc1)N1CCN(C/C=C/c2ccccc2)CC1	0.4	0.9	1	-0.308	18.5	0.8	.
CCOP(=O)(OCC)C(NC(=O)/C=C/c1ccc(OC)cc1)c1ccccc1 (centres undefined)	11.5	0.9	1	-0.00301	15.1	0.8	.
O=C(O)c1ccc(-c2nc(-c3ccc(Cl)c(Cl)c3)cs2)cc1	2.4	0.9	1	3.07*	25.3	0.7	0.0822
Cc1ccc(C2(CCNS(=O)(=O)c3ccc(C)cc3)CCOC(C(C)C)C2)cc1 (centres undefined)	3.9	0.9	0.8	.	13.0	0.9	0.061*
N#C/C(=C1\CCCN1)c1nc2ccccc2c(=O)[nH]1	2.8	0.9	0.9	-0.35	20.0	0.8	.
CC(C)NC(=O)c1ccc(-n2c(=S)[nH]c3ccccc3c2=O)cc1	-2.6	1	1	0.0739	24.2	0.8	.
COc1cccc(C(c2nnnn2C(C)(C)C)N2CCN(C3CCCCC3)CC2)c1OC (centres undefined)	15.2	1	1.1	-2.44*	17.4	0.8	?
COc1ccc(CNC(=O)c2csc(Cc3ccccc3)n2)cc1	-12.3	0.9	0.9	.	17.5	0.8	0.0743
CCN1CCCc2cc(CN(CCN3CCOCC3)C(=O)Nc3ccc(C)c(C)c3)ccc21	10.1	0.9	0.9	-3.53*	15.1	0.8	0.0558*
COc1cc(SC#N)ccc1N=Cc1c(C)[nH]n(-c2ccc(Cl)cc2)c1=O	2.8	1.1	1	-0.0165	4.1	1	.
Cc1cc2c3c(c1)C(C)CC(C)(C)N3C(=O)C2=O (centres undefined)	17.3	0.8	0.7	3.14*	15.1	0.8	?
COc1cc2c(cc1OC)CN(CC(=O)Nc1ccc3c(c1)OC(F)(F)O3)CC2	1.4	0.9	0.9	2.48*	9.5	0.9	0.0784
CCOc1ccc2oc(-c3ccccc3)c(C(=O)N3CCN(C)CC3)c2c1	-1.6	1	1	.	12.2	0.9	?
O=c1c(C=NCCN2CCNCC2)c(-c2ccccc2)[nH]n1-c1ccc([N+](=O)[O-])cc1	14.6	0.8	0.9	-1.81	10.6	0.9	.
CC(C)OC(=O)CSc1nnc(CNc2ccc(Cl)cc2)n1Cc1ccccc1	7.3	1.1	1.1	.	4.3	1	.
COc1ccccc1-c1cc(C(F)(F)F)nc(S(=O)(=O)CCCC(=O)N2CCOCC2)n1	-4.2	1.1	1	-3.39*	-2.3	1	?
CC1CCN(C(=O)c2ccc(S(=O)(=O)N(C)C)cc2)C(C)C1 (centres undefined)	1.8	1	1	2.99*	6.5	0.9	0.0775
CC(C)C1CC(CCNCc2ccc3c(c2)OCO3)(c2ccccc2)CCO1 (centres undefined)	.	.	.	-2.9*	.	.	0.0546*
SMILES	G6PDH CS	PMI act satM6P	PMI act	ROMK primary	Diaphorase inh	Diaphorase act	ROMK hit retest
O=C(Nc1ccccc1Cl)C1CCN(Cc2cnn(-c3ccccc3)c2-n2cccc2)CC1	10.3	1	1	-3.19*	-2.7	1	0.0545*
COC(=O)/C=C/c1sc2nc(C)cc(C)c2c1N=CN(C)C	-2.2	0.9	0.9	0.0932	20.7	0.8	.
CCS(=O)(=O)c1ccc(C(=O)NC2CC2)c(Cl)c1Cl	12.7	1	1.1	-0.677	8.5	0.9	.
CCC1(CC)Cc2ccccc2-c2nc(NCCCO)[nH]c(=O)c21	7.3	1	0.8	-2.94	19.9	0.8	.
COc1cccc(/C(O)=C/c2nc3ccc(C(=O)NCCc4cccc(C)c4)cc3[nH]c2=O)c1	-19.8	1.1	1	.	15.4	0.8	0.0624*
CCOC(=O)COc1ccc(Br)cc1/C=C/c1[nH]c(=O)[nH]c(=O)c1[N+](=O)[O-]	8.3	1	1.2	-2.72*	23.1	0.8	0.0514*
O=C1CCN(C(=O)Nc2cccc(Cl)c2)N1	11.4	1.5	1.2	.	6.0	0.9	.
CCN1CCS/C1=C/C=C/C1=[N+](CC)CCS1	7.5	0.9	1	-1.45	-3.0	1	.
COc1ccc(OC)c(NS(=O)(=O)c2ccc(N3CCCC3=O)cc2)c1	-1.8	1	1	2.31	8.8	0.9	.
CCN(C(=O)COC(=O)/C=C/c1c(C)nn(Cc2ccc(C)cc2)c1C)C1CCS(=O)(=O)C1 (centres undefined)	7.0	1	1	0.239	2.7	1	.
CCOC(=O)N1CCN(S(=O)(=O)c2ccc(C)c(C)c2)CC1	-13.8	1	1	-0.0244	5.4	0.9	.
CC(C)CC(=O)Nc1ccc(-c2nnn(CC(=O)NCc3ccco3)n2)cc1	11.1	0.9	1	0.108	0.8	1	.
COc1ccccc1-c1ccc(/C=C2\C=CC(=O)O2)o1	.	.	.	.	.	.	0.0444*
CCOC(=O)C1=C(C)NC(C)=C(C(=O)OCC)C1c1sccc1C	-0.7	0.9	0.9	-5.27*	27.0	0.7	0.0484*
O=C(O)CCCCCN1C(=O)C(O)=C(C(=O)/C=C/c2ccccc2)C1c1ccccc1[N+](=O)[O-] (centres undefined)	25.7	0.7	1.2	0.6	4.0	1	.
C/C(Cl)=C\Cn1c(N2CCCC2)nc2c1c(=O)[nH]c(=O)n2C	6.0	1	1	.	9.7	0.9	0.0756
COc1ccc(N(C(=O)/C=C/C(=O)Nc2cc(C)on2)C(C(=O)NC2CCCC2)c2ccccc2C)cc1 (centres undefined)	18.4	1.1	0.9	-6.44*	2.7	1	0.0575*
O=C(Nc1ccccc1)N(C1=NCCCCS1)c1ccccc1	-4.1	1	0.9	.	2.2	1	0.0726
COc1ccc(-n2nnnc2SCC(=O)NCc2ccco2)cc1OC	-0.1	1	1.1	.	13.5	0.9	0.0766
Nc1c(C(=O)N/N=C/c2ccc(OCc3ccccc3)cc2)cnn1-c1ccccc1	.	.	.	-12.9*	.	.	0.0751
